Rows were chosen to be rich in hits. Some 1.4% of all compounds tested hit in one or more screens of this group.
PAD4 FP inh – PAD4 (human) enzyme inhibition. AID 485272. Q9UM07. inhibition, % at 6.36 µM. 0.41% of 330,000 active. recombinant PAD4, RCA probe fluorescence polarization;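 active = percent inhibition above a cutoff equal to the mean of all tested compounds plus 3 SD, cut at about 15% in these data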;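 also: 0% = PAD4 with RCA probe and DMSO and 100% = probe without PAD4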
GSTO1 inh – counter-screen for RBBP9 inhibitors: inhibitors of human GSTO1; P78417; recombinant GSTO1, activity-based probe fluorescence polarization; inhibition, % at 5.96 µM; 1.1% of 300,000 active; AID 1974;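 active = inhibition above the campaign mean inhibition plus 3 SD, cut at about 35% in these data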;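 also: 0% = GSTO1-1 with DMSO and 100% = wells lacking GSTO1-1 enzyme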
TDP2 inh – TDP2 (human) inhibition, absorbance primary screen. recombinant TDP2, T5PNP hydrolysis, p-nitrophenol absorbance 415 nm. 0.34% of 370,000 active. inhibition, % at 12.8 µM;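 active = inhibition above the mean of all tested compounds plus 3 SD, set per campaign, cut at about 25% in these data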;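 also: 0% = DMSO with enzyme and 100% = buffer with substrate but no TDP2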
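System – recombinant human TDP2 · Amount – 120 nM TDP2 per well · Buffer or medium – Mg2+-containing Tris-HCl buffer, pH 7.5 · Reagent – T5PNP substrate, 5 mM · Dosing – 12.8 µM single point, 1% DMSO · Incubation – 2 h at 37 °C · Measured by – epi absorbance · Read-out basis – percent inhibition · Benchmarks – high control without enzyme, low control DMSO plus TDP2 · Repeats – singlicate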
CTSL1 counter – counter-screen for PFM18AAP inhibitors: inhibitors of F. hepatica cathepsin L1 | recombinant F. hepatica cathepsin L1, Z-Leu-Arg-MCA fluorescence | inhibition, % at 5.96 µM | 0.49% of 300,000 active | AID 1906;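 active = inhibition above the mean of all tested compounds plus 3 SD, set per screening campaign, cut at about 17% in these data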;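 also: 0% = plate median of test compound wells and 100% = 1 µM Z-Phe-Ala-diazomethylketone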
GSTO1 inh conf – confirmation of human GSTO1 inhibitors; shares compounds with GSTO1 inh; recombinant GSTO1, probe fluorescence polarization; inhibition, % at 5.96 µM; 54% of 2,400 active; AID 2176;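 active = inhibition above the primary screen's cutoff, its mean inhibition plus 3 SD, cut at about 35% in these data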;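 also: loss of polarization as inhibitors block binding of rhodamine sulfonate ester activity probe; 0% = GSTO1 with DMSO and 100% = wells lacking GSTO1 enzyme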
GSTO1 ABPP inh – blocks recombinant human glutathione S-transferase omega 1 | shares compounds with GSTO1 inh | recombinant GSTO1, gel ABPP SE-Rh probe fluorescence | inhibition, % at 1 µM | 30% of 130 active;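 active = inhibition of the enzyme GSTO1 above about 75%, limit read from the data; inactive = inhibition below that limit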
* hit, by the source's call; x = not tested or not shown; ! = not confirmed by another sample.

SMILES	PAD4 FP inh	GSTO1 inh	TDP2 inh	CTSL1 counter	GSTO1 inh conf	others
Nc1c(S(=O)(=O)O)cc(NC(=O)c2ccccc2)c2c1C(=O)c1ccccc1C2=O	4	41*	x	6	63*
C=CCNCc1ccc(OC)cc1OC	x	x	7	x	x
COC(=O)[C@H](Cc1ccccc1)N1Cc2ccccc2Oc2cc(Br)ccc2S1(=O)=O	x	x	2	x	x
COC(=O)[C@]12C[C@H](CC(=O)NCc3ccc(C)o3)C(=O)N(CCc3ccc(OC)c(OC)c3)C1=C[C@H](C(C)(C)C)O[C@@H]2C	x	x	3	x	x
COc1ccc2ccccc2c1C(=O)/C=C\c1ccoc1	1	13	-9	23*	x
C#CCN1C(=O)[C@@](O)(c2cccn2C)c2cc(F)ccc21	x	x	-9	x	x
CN(Cc1ccccc1)C(=O)CC(c1ccccc1)c1cc(Cl)ccc1O (stereo unspecified)	-3	58*	4	-4	3
CCc1cccc(NC(=O)CSC2=NS(=O)(=O)c3ccccc32)c1	9	55*	4	3	1
COc1ccc2nc(N3C(=O)/C(=C/c4ccccc4)NC3=S)sc2c1	-15	42*	-1	4	56*
COCCNC(=O)C(=O)Nc1cc2c3c(c1)C(C)C(=O)N3CCC2 (stereo unspecified)	1	4	-6	18*	x
CC(=O)Nc1ccc(S(=O)(=O)NCCSc2ccccn2)cc1	4	1	10	-5	x
Cc1ccc2nc(/C(C#N)=C\c3ccc([N+](=O)[O-])o3)[nH]c2c1	-27	39*	-8	-3	23
Fc1ccccc1-c1csc(=Nc2cccnc2)n1CCCn1ccnc1	-4	41*	-4	1	5
CCCCCCC(=O)NC1CCCCN(Cc2ccc(Cl)cc2)C1=O (stereo unspecified)	x	x	-2	x	x
O=C(CSc1nnc(-c2ccc(Cl)cc2Cl)n1C1CCCCC1)NC1CCS(=O)(=O)C1 (stereo unspecified)	-12	45*	-7	2	4
O=C(CSc1nnc(-c2ccc(Cl)cc2)n1-c1ccccc1)NN=Cc1c[nH]c2ccccc12	x	x	-16	x	x
O=C(CSc1nnc(-c2ccco2)o1)c1ccccc1Cl	-3	8	0	-1	x
O=C1C(=O)N(c2nccs2)C(c2ccccc2)/C1=C(\O)c1ccc2c(c1)OCCO2 (stereo unspecified)	-8	4	x	4	x
Cc1ccc(CN2CCCCC(NC(=O)c3ccc4ccccc4c3)C2=O)cc1 (stereo unspecified)	x	x	-6	x	x
COC(=O)[C@H]1C[C@@]2(N3CCCCC3)c3ccccc3N[C@H]2N1S(=O)(=O)c1ccc(C)cc1	x	x	7	x	x
Cc1ccc[n+](-c2nc3ccccc3nc2C(=C=[N-])C#N)c1	-20	62*	2	2	36*!
C=CCn1c(=S)[nH]c2scc(-c3ccc(C)o3)c2c1=O	-8	-5	5	8	x
C=CCN1C=C2C(=O)C(C)(OC(=O)c3ccco3)C(=O)C(C=C)=C2C=C1C1CC1 (stereo unspecified)	13	39*	x	0	12
CNc1ccc(Br)cc(C(=O)/C=C/c2ccc3c(c2)OCO3)c1=O	-3	55*	0	2	16
COC(=O)CCC(=O)OC1(C)C(=O)C2=CN(C3CC3)C(c3ccc(OC)cc3)=CC2=C(Br)C1=O (stereo unspecified)	-7	63*	15	1	24
SMILES	PAD4 FP inh	GSTO1 inh	TDP2 inh	CTSL1 counter	GSTO1 inh conf	others
Cn1c(=O)cc(OCCCC(=O)Nc2cc(-c3cn[nH]c3)ccn2)c2ccccc21	x	x	4	x	x
Cc1cccc(NC(=O)Cn2nnc(C(=O)Nc3ccc(F)c(Cl)c3)c2N)c1	5	43*	-6	4	8
Cc1cccc(CCNS(=O)(=O)c2ccc3c(c2)oc(=O)n3C)c1	9	55*	-6	-1	58*
COc1cc(/C=C2/C(=O)c3cccc([N+](=O)[O-])c3C2=O)c(Br)cc1O	-6	47*	6	-3	55*
COc1ccc(NS(=O)(=O)c2cccc(C(=O)NNC(=O)c3ccccc3O)c2)cc1	3	47*	-9	1	9
COC(=O)CCC(=O)OC1(C)C(=O)C2=CN(Cc3ccccc3)C(c3ccc(OC)cc3)=CC2=C(Br)C1=O (stereo unspecified)	-27	50*	8	-3	14
O=C1C(Cl)=C(NCCCO)C(=O)c2ccccc21	-11	62*	12	11	9

From PubChem BioAssay
